One assay deals with Tubulin (Bos taurus, UniProt Q6B856+Q862L2+Q862F3). Nature of the assay: Inhibition of bovine brain tubulin polymerization incubated for 20 mins by spectrophotometry.
For the next assay, the system named is A549. Nature of the assay: Antiproliferative activity against human A549 cells after 48 hrs by MTT assay. In kind it is functional, cell-based. The conditions noted are these: A549, 48 h. The method, boiled down: (§1)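 Cells grown to log phase in RPMI 1640 with 10% FBS, seeded at 2×10^4 cells/mL and allowed 24 h at 37 °C, 5% CO₂ before treatment. Compounds at pre-set concentrations, colchicine and CA-4 as references, exposed 48 h. MTT added (2.5 mg/mL in PBS) for 4 h, then SDS/isobutyl alcohol/HCl extraction overnight; OD at 570 nm. Triplicate wells per concentration; values averaged from at least three separate runs.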

The test system of assay [1] is MCF7. Nature of the assay: Antiproliferative activity against human MCF7 cells after 48 hrs by MTT assay. In kind it is functional, cell-based. The following applies: MCF7, 48 h. The method, boiled down: as §1
On the technique in general: Tetrazolium assays rely on reduction of a dye to a coloured formazan, in cell work by metabolically active cells.

A short description of assay [2]: Antiproliferative activity against mouse B16F10 cells after 48 hrs by MTT assay. The following applies: B16-F10, 48 h. In kind it is functional, cell-based. The method in brief:
as §1

Assay [3] relates to MCF7. The experiment in a line: Induction of cell cycle arrest in human MCF7 cells assessed as accumulation at G2/M phase at 1 ug/ml after 24 hrs by flow cytometry (reference value: 25.67%). In kind it is functional. The method in brief: (§2)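 MCF-7 cells exposed 24 h to the compound at 1 and 2 μg/mL. Phase distribution (G0/G1, S, G2/M) was measured by flow cytometry and reported as percentage of cells in each phase.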
For orientation: A flow cytometer gives signals particle by particle.

Assay [4] has as its system MCF7. Nature of the assay: Induction of cell cycle arrest in human MCF7 cells assessed as accumulation at S phase at 1 ug/ml after 24 hrs by flow cytometry (reference value: 14.58%). In kind it is functional. The method in brief:
as §2

For assay [5], the system named is MCF7. The experiment in a line: Induction of cell cycle arrest in human MCF7 cells assessed as accumulation at G0/G1 phase at 1 ug/ml after 24 hrs by flow cytometry (reference value: 59.75%). In kind it is functional. The method, boiled down: as §2
For assay [6], the system named is MCF7. Nature of the assay: Induction of cell cycle arrest in human MCF7 cells assessed as accumulation at G0/G1 phase at 2 ug/ml after 24 hrs by flow cytometry (reference value: 59.75%). In kind it is functional. The method, boiled down:
as §2

For assay [7], the system named is MCF7. Nature of the assay: Induction of cell cycle arrest in human MCF7 cells assessed as accumulation at S phase at 2 ug/ml after 24 hrs by flow cytometry (reference value: 14.58%). In kind it is functional. The method, boiled down:
as §2

The test system of assay [8] is MCF7. Nature of the assay: Induction of cell cycle arrest in human MCF7 cells assessed as accumulation at G2/M phase at 2 ug/ml after 24 hrs by flow cytometry (reference value: 25.67%). It is filed as functional. The method in brief:
as §2

Assay [9] deals with MCF7. Nature of the assay: Induction of cell cycle arrest in human MCF7 cells assessed as accumulation at G2/M phase after 24 hrs by flow cytometry. In kind it is functional, cell-based. The method, boiled down: as §2
The test system of assay [10] is MCF7. Nature of the assay: Induction of cell cycle arrest in human MCF7 cells assessed as accumulation at G0/G1 phase after 24 hrs by flow cytometry (reference value: 59.75%). It is filed as functional. The method, boiled down: as §2
For assay [11], the system named is MCF7. Nature of the assay: Induction of cell cycle arrest in human MCF7 cells assessed as accumulation at S phase after 24 hrs by flow cytometry (reference value: 14.58%). In kind it is functional. The method, boiled down:
as §2

The test system of assay [12] is MCF7. Nature of the assay: Induction of cell cycle arrest in human MCF7 cells assessed as accumulation at G2/M phase after 24 hrs by flow cytometry (reference value: 25.67%). It is filed as functional. The method, boiled down: as §2

The term IC50 denotes the concentration needed to halve the response being measured. The pIC50 is −log10 of the IC50, conventionally taken in molar units. As for `O=C(/C=C/c1ccccc1)Nc1cc(-c2ccccc2)[nH]n1`, the IC50 at Tubulin came to 2.84 µM; in the assay on A549, 1.58 µM; in the assay on MCF7 [1] it was 1.36 µM; in assay [2], 1.56 µM. At Tubulin, this compound showed a negative logarithm of the IC50 (pIC50) of 5.547.
As to `Cc1ccc(-c2cc(NC(=O)/C=C/c3ccc(F)cc3)n[nH]2)cc1`, the IC50 is 1.92 µM on Tubulin, 1.25 µM in the assay with A549, 0.95 µM with MCF7 [1] and 1.43 µM in [2]. On Tubulin, the pIC50 is listed as 5.717.
With `Cc1ccc(-c2cc(NC(=O)/C=C/c3ccc(Cl)cc3)n[nH]2)cc1`, the IC50 at Tubulin came out at 2.15 µM; with A549 it was 1.49 µM; with MCF7 [1], 1.19 µM; in assay [2], 1.52 µM. Moreover, the pIC50 against Tubulin was determined as 5.668.
The like results for `O=C(/C=C/c1ccc([N+](=O)[O-])cc1)Nc1cc(-c2ccc(Br)cc2)[nH]n1` were, in that order, 1.24 µM, 0.74 µM, 0.56 µM, 0.63 µM and 5.907.
Take `O=C(/C=C\c1ccc(C(F)(F)F)cc1)Nc1cc(-c2ccccc2)[nH]n1`: the IC50 against Tubulin was 1.34 µM; with A549 it was 0.88 µM; in the assay with MCF7 [1], 0.54 µM; in assay [2] it was 0.64 µM. At Tubulin, this compound had a negative logarithm of the IC50 (pIC50) of 5.873.
Consider `O=C(/C=C/c1ccc(Cl)cc1)Nc1cc(-c2ccc(Br)cc2)[nH]n1`, for which the concentration for half-maximal inhibition (IC50) against Tubulin stood at 1.95 µM; in the assay on A549, 1.21 µM; with MCF7 [1], 0.77 µM; in [2] it was 1.08 µM. This compound gave a pIC50 against Tubulin of 5.71.
The like results for `O=C(/C=C/c1ccccc1)Nc1cc(-c2ccc(Br)cc2)[nH]n1` were, in that order, 2.55 µM, 1.44 µM, 1.12 µM, 1.27 µM and 5.593.
`O=C(/C=C\c1ccc(F)cc1)Nc1cc(-c2ccc(Br)cc2)[nH]n1`: the IC50 against Tubulin was 1.78 µM; in the assay with A549, 0.93 µM; in the assay on MCF7 [1] it was 0.64 µM; in assay [2], 0.85 µM. For the same compound, the negative-log IC50 (pIC50) against Tubulin is 5.75.
On to `COc1ccc(/C=C\c2cc(OC)c(OC)c(OC)c2)cc1O` [COMBRETASTATIN A4], for which the figures for the IC50 (with A549; in the assay on MCF7 [1]; in [2]) were 0.46 µM, 0.21 µM and 0.42 µM, respectively.
For the compound `O=C(/C=C/c1ccc([N+](=O)[O-])cc1)Nc1cc(-c2ccccc2)[nH]n1`, the 50% inhibitory concentration (IC50) against Tubulin is 1.56 µM; in the assay on A549, 0.97 µM; with MCF7 [1], 0.63 µM; in assay [2], 0.72 µM. On Tubulin, this compound displayed a pIC50 of 5.807.
Regarding `COc1ccc(/C=C/C(=O)Nc2cc(-c3ccc(Br)cc3)[nH]n2)cc1`, the IC50 against Tubulin is 1.35 µM; in the assay on A549 it was 0.82 µM; with MCF7 [1], 0.59 µM; in [2], 0.77 µM. On Tubulin, this compound showed a pIC50 of 5.87.
Take `O=C(/C=C/c1ccc(F)cc1)Nc1cc(-c2ccccc2)[nH]n1`: the IC50 at Tubulin was found to be 1.85 µM; with A549, 1.22 µM; with MCF7 [1] it was 0.84 µM; in [2] it was 1.25 µM. At Tubulin, this compound returned a pIC50 of 5.733.
The like results for `Cc1ccc(-c2cc(NC(=O)/C=C/c3ccc([N+](=O)[O-])cc3)n[nH]2)cc1` were, in that order, 1.62 µM, 1.13 µM, 0.84 µM, 1.32 µM and 5.79.
The corresponding values for `Cc1ccc(/C=C/C(=O)Nc2cc(-c3ccc(C)cc3)[nH]n2)cc1` are 3.36 µM, 1.88 µM, 1.72 µM, 1.75 µM and 5.474.
Turning to `O=C(/C=C/c1ccc(Cl)cc1)Nc1cc(-c2ccccc2)[nH]n1`, the IC50 was 2.06 µM on Tubulin, 1.39 µM in the assay on A549, 0.97 µM in the assay on MCF7 [1] and 1.27 µM in [2]. Also, the pIC50 against Tubulin is 5.686.
Consider `COc1ccc(/C=C/C(=O)Nc2cc(-c3ccc(C)cc3)[nH]n2)cc1`, for which the IC50 at Tubulin amounted to 1.76 µM; in the assay with A549, 1.19 µM; in the assay on MCF7 [1] it was 0.86 µM; in assay [2], 1.37 µM. The pIC50 on Tubulin worked out at 5.754.
Consider `O=C(/C=C/c1ccc(Br)cc1)Nc1cc(-c2ccc(Br)cc2)[nH]n1`, for which the IC50 at Tubulin is 2.14 µM; in the assay with A549 it was 1.36 µM; with MCF7 [1], 0.92 µM; in [2] it was 1.28 µM. This compound also gave a pIC50 against Tubulin of 5.67.
As to `Cc1ccc(/C=C/C(=O)Nc2cc(-c3ccc(Br)cc3)[nH]n2)cc1`, the IC50 against Tubulin was 2.76 µM; with A549 it was 1.62 µM; with MCF7 [1], 1.17 µM; in [2], 1.48 µM. Besides, the pIC50 against Tubulin came to 5.56.
The like results for `O=C(/C=C/c1ccc(Br)cc1)Nc1cc(-c2ccccc2)[nH]n1` were, in that order, 2.36 µM, 1.46 µM, 1.24 µM, 1.38 µM and 5.627.
For `Cc1ccc(-c2cc(NC(=O)/C=C/c3ccc(Br)cc3)n[nH]2)cc1`, the IC50 at Tubulin was determined as 2.55 µM; with A549, 1.59 µM; with MCF7 [1] it was 1.37 µM; in assay [2], 1.57 µM. The compound further came in with a pIC50 on Tubulin of 5.593.
Turning to `Cc1ccc(-c2cc(NC(=O)/C=C/c3ccccc3)n[nH]2)cc1`, the half-maximal inhibitory concentration (IC50) on Tubulin came to 3.12 µM; in the assay on A549 it was 1.67 µM; in the assay on MCF7 [1], 1.63 µM; in [2] it was 1.68 µM. On Tubulin, this compound returned a pIC50 of 5.506.
As for `Cc1ccc(/C=C/C(=O)Nc2cc(-c3ccccc3)[nH]n2)cc1`, the half-inhibitory concentration (IC50) against Tubulin is 3.02 µM; with A549 it was 1.77 µM; in the assay on MCF7 [1], 1.78 µM; in assay [2] it was 1.68 µM. This compound showed a pIC50 on Tubulin of 5.52.
As to `COc1ccc(/C=C\C(=O)Nc2cc(-c3ccccc3)[nH]n2)cc1`, the IC50 amounted to 1.64 µM at Tubulin, 1.06 µM with A549, 0.72 µM with MCF7 [1] and 0.95 µM in assay [2]. Moreover, on Tubulin, the pIC50 came out at 5.785.
Consider `O=C(/C=C/c1ccc(C(F)(F)F)cc1)Nc1cc(-c2ccc(Br)cc2)[nH]n1`, for which the IC50 at Tubulin was 1.02 µM; with A549, 0.62 µM; in the assay on MCF7 [1] it was 0.35 µM; in assay [2], 0.57 µM. For the same compound, the pIC50 on Tubulin is given as 5.991. The Activity in the assay with MCF7 [3] came out at 45.55%; in the assay on MCF7 [4], 18.46%; in the assay with MCF7 [5], 35.99%; in the assay on MCF7 [6] it was 6.77%; with MCF7 [7] it was 16.28%; in the assay on MCF7 [8] it was 76.95%. In addition, in the assay with MCF7 [9], the Activity entry is “Dose-dependent effect”.
With `COc1cc2c(c(OC)c1OC)-c1ccc(OC)c(=O)cc1[C@@H](NC(C)=O)CC2` [COLCHICINE], the Activity with MCF7 [10] was 6.94%; with MCF7 [11], 12.44%; in the assay with MCF7 [12], 80.62%. Besides, the figures for the IC50 (in the assay on A549; in the assay on MCF7 [1]; in [2]) were 0.58 µM, 0.39 µM and 0.48 µM, respectively.
In the case of `Cc1ccc(-c2cc(NC(=O)/C=C/c3ccc(C(F)(F)F)cc3)n[nH]2)cc1`, the IC50 is 1.53 µM against Tubulin, 1.02 µM with A549, 0.72 µM in the assay on MCF7 [1] and 1.21 µM in assay [2]. In addition, the pIC50 on Tubulin stood at 5.815.

Source of the values: ChEMBL document CHEMBL3407470, “Synthesis, biological evaluation and 3D-QSAR studies of novel 5-phenyl-1H-pyrazol cinnamamide derivatives as novel antitubulin agents” (Eur J Med Chem, 2015).
